Reference: ChEMBL document CHEMBL3588757, “Structure-based design, synthesis and biological testing of piperazine-linked bis-epipodophyllotoxin etoposide analogs” (Bioorg Med Chem, 2015)

Legend:
Assay type in all cases: functional
HCC 2998 = assay: Cytotoxicity against human HCC2998 cells by SRB assay
Method in brief: (§1)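 Measured in the NCI-60 human tumour cell line panel using five-dose testing. Growth was recorded at each dose for each cell line, and a GI50 was derived for each line.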

U-251 = assay: Cytotoxicity against human U251 cells by SRB assay
Method in brief: (§2)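 NCI-60 panel screen; 5-dose testing giving GI50 per cell line, plus a single 10 µM one-dose test. Method details not given beyond the NCI screen.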

MCF7 [1] = assay: Cytotoxicity against human MCF7 cells assessed as cell growth at 0.5 uM by SRB assay; settings: read-out: Activity
SNB-19 [2] = assay: Cytotoxicity against human SNB19 cells assessed as cell growth at 0.5 uM by SRB assay; settings: read-out: Activity
OVCAR-4 [3] = assay: Cytotoxicity against human OVCAR4 cells assessed as cell growth at 5 uM by SRB assay; settings: read-out: Activity
SF-539 = assay: Cytotoxicity against human SF539 cells assessed as cell growth at 0.05 uM by SRB assay; settings: read-out: Activity
CAKI-1 = assay: Cytotoxicity against human Caki1 cells assessed as cell growth at 0.005 uM by SRB assay; settings: read-out: Activity
UACC-62 [4] = assay: Cytotoxicity against human UACC62 cells assessed as cell growth at 5 uM by SRB assay; settings: read-out: Activity
OVCAR-3 = assay: Cytotoxicity against human OVCAR3 cells assessed as cell growth at 0.005 uM by SRB assay; settings: read-out: Activity
MDA-MB-231 [5] = assay: Cytotoxicity against human MDA-MB-231/ATCC cells assessed as cell growth at 0.05 uM by SRB assay; settings: read-out: Activity
MCF7 [6] = assay: Cytotoxicity against human MCF7 cells assessed as cell growth at 5 uM by SRB assay; settings: read-out: Activity
UACC-257 [7] = assay: Cytotoxicity against human UACC257 cells assessed as cell growth at 50 uM by SRB assay; settings: read-out: Activity
KM12 = assay: Cytotoxicity against human KM12 cells assessed as cell growth at 5 uM by SRB assay; settings: read-out: Activity
NCI-H23 [8] = assay: Cytotoxicity against human NCI-H23 cells assessed as cell growth at 0.05 uM by SRB assay; settings: read-out: Activity
COLO 205 = assay: Cytotoxicity against human COLO205 cells by SRB assay
RXF 393 = assay: Cytotoxicity against human RXF393 cells assessed as cell growth at 0.05 uM by SRB assay; settings: read-out: Activity
MCF7 [9] = assay: Cytotoxicity against human MCF7 cells assessed as cell growth at 0.005 uM by SRB assay; settings: read-out: Activity
[10] = Cytotoxicity against human NCI-ADR-RES cells assessed as cell growth at 5 uM by SRB assay; settings: read-out: Activity
HOP-62 = assay: Cytotoxicity against human HOP62 cells assessed as cell growth at 0.05 uM by SRB assay; settings: read-out: Activity; method in brief: as §1
ACHN [11] = assay: Cytotoxicity against human ACHN cells assessed as cell growth at 50 uM by SRB assay; settings: read-out: Activity
NCI-H23 [12] = assay: Cytotoxicity against human NCI-H23 cells assessed as cell growth at 5 uM by SRB assay; settings: read-out: Activity
MCF7 [13] = assay: Cytotoxicity against human MCF7 cells by SRB assay; method in brief: as §2
UACC-257 [14] = assay: Cytotoxicity against human UACC257 cells assessed as cell growth at 0.5 uM by SRB assay; settings: read-out: Activity
[15] = Cytotoxicity against human NCI-ADR-RES cells assessed as cell growth at 0.05 uM by SRB assay; settings: read-out: Activity
UO-31 = assay: Cytotoxicity against human UO31 cells assessed as cell growth at 0.5 uM by SRB assay; settings: read-out: Activity
MDA-MB-468 = assay: Cytotoxicity against human MDA-MB-468 cells assessed as cell growth at 50 uM by SRB assay; settings: read-out: Activity
NCI-H226 [16] = assay: Cytotoxicity against human NCI-H226 cells assessed as cell growth at 0.5 uM by SRB assay; settings: read-out: Activity
NCI-H226 [17] = assay: Cytotoxicity against human NCI-H226 cells by SRB assay; method in brief: as §2
SNB-75 = assay: Cytotoxicity against human SNB75 cells assessed as cell growth at 0.05 uM by SRB assay; settings: read-out: Activity
MDA-MB-231 [18] = assay: Cytotoxicity against human MDA-MB-231/ATCC cells assessed as cell growth at 0.005 uM by SRB assay; settings: read-out: Activity
TK-10 = assay: Cytotoxicity against human TK10 cells assessed as cell growth at 5 uM by SRB assay; settings: read-out: Activity
SW-620 = assay: Cytotoxicity against human SW620 cells assessed as cell growth at 0.005 uM by SRB assay; settings: read-out: Activity
ACHN [19] = assay: Cytotoxicity against human ACHN cells assessed as cell growth at 0.05 uM by SRB assay; settings: read-out: Activity
SNB-19 [20] = assay: Cytotoxicity against human SNB19 cells by SRB assay; method in brief: as §2
HL-60(TB) = assay: Cytotoxicity against human HL-60(TB) cells assessed as cell growth at 0.05 uM by SRB assay; settings: read-out: Activity; method in brief: as §1
NCI-H226 [21] = assay: Cytotoxicity against human NCI-H226 cells assessed as cell growth at 5 uM by SRB assay; settings: read-out: Activity
SF-268 = assay: Cytotoxicity against human SF268 cells by SRB assay; method in brief: as §2
HCT-116 = assay: Cytotoxicity against human HCT116 cells assessed as cell growth at 0.5 uM by SRB assay; settings: read-out: Activity; method in brief: as §1
SR = assay: Cytotoxicity against human SR cells assessed as cell growth at 0.5 uM by SRB assay; settings: read-out: Activity
UACC-257 [22] = assay: Cytotoxicity against human UACC257 cells assessed as cell growth at 5 uM by SRB assay; settings: read-out: Activity
UACC-62 [23] = assay: Cytotoxicity against human UACC62 cells by SRB assay; method in brief: as §2
OVCAR-4 [24] = assay: Cytotoxicity against human OVCAR4 cells assessed as cell growth at 0.05 uM by SRB assay; settings: read-out: Activity
[25] = read-out: LC50 (the source's name)
[26] = read-out: pLC50 (the source's name) (converted)

SMILES: COc1cc([C@@H]2c3cc4c(cc3[C@@H](NC(=O)CN3CCN(CCCCCCCCCCN5CCN(CC(=O)N[C@@H]6c7cc8c(cc7[C@@H](c7cc(OC)c(O)c(OC)c7)[C@H]7C(=O)OC[C@@H]76)OCO8)CC5)CC3)[C@H]3COC(=O)[C@H]23)OCO4)cc(OC)c1O
- GI50 (HCC 2998; read-out: GI50): 1.09 µM
- CC50 (HCC 2998; [25]): 20.5 µM
- TGI (HCC 2998; read-out: TGI): 8.39 µM
- GI50 (HCC 2998; read-out: pGI50 (converted)): 1.1 µM
- CC50 (HCC 2998; [26]): 20.4 µM
- TGI (HCC 2998; read-out: pTGI (converted)): 8.32 µM
- GI50 (U-251; read-out: GI50): 0.532 µM
- CC50 (U-251; [25]): 23.4 µM
- TGI (U-251; read-out: TGI): 6.27 µM
- GI50 (U-251; read-out: pGI50 (converted)): 0.537 µM
- CC50 (U-251; [26]): 23.4 µM
- TGI (U-251; read-out: pTGI (converted)): 6.31 µM
- growth at 0.5 µM (MCF7 [1]): 30%
- growth at 0.5 µM (SNB-19 [2]): 42%
- growth at 5 µM (OVCAR-4 [3]): -28%
- growth at 0.05 µM (SF-539): 74%
- growth at 0.005 µM (CAKI-1): 93%
- growth at 5 µM (UACC-62 [4]): 65%
- growth at 0.005 µM (OVCAR-3): 100%
- growth at 0.05 µM (MDA-MB-231 [5]): 92%
- growth at 5 µM (MCF7 [6]): 18%
- growth at 50 µM (UACC-257 [7]): -58%
- growth at 5 µM (KM12): -22%
- growth at 0.05 µM (NCI-H23 [8]): 81%
- GI50 (COLO 205; read-out: GI50): 0.906 µM
- CC50 (COLO 205; [25]): > 50 µM
- TGI (COLO 205; read-out: TGI): 3.52 µM
- GI50 (COLO 205; read-out: pGI50 (converted)): 0.912 µM
- CC50 (COLO 205; [26]): > 50.1 µM
- TGI (COLO 205; read-out: pTGI (converted)): 3.55 µM
- growth at 0.05 µM (RXF 393): 84%
- growth at 0.005 µM (MCF7 [9]): 90%
- growth at 5 µM [10]: 53%
- growth at 0.05 µM (HOP-62): 48%
- growth at 50 µM (ACHN [11]): -87%
- growth at 5 µM (NCI-H23 [12]): -35%
- GI50 (MCF7 [13]; read-out: GI50): 0.114 µM
- CC50 (MCF7 [13]; [25]): 37.4 µM
- TGI (MCF7 [13]; read-out: TGI): 8.5 µM
- GI50 (MCF7 [13]; read-out: pGI50 (converted)): 0.115 µM
- CC50 (MCF7 [13]; [26]): 37.2 µM
- TGI (MCF7 [13]; read-out: pTGI (converted)): 8.51 µM
- growth at 0.5 µM (UACC-257 [14]): 73%
- growth at 0.05 µM [15]: 97%
- growth at 0.5 µM (UO-31): 76%
- growth at 50 µM (MDA-MB-468): -69%
- growth at 0.5 µM (NCI-H226 [16]): 49%
- GI50 (NCI-H226 [17]; read-out: GI50): 0.469 µM
- CC50 (NCI-H226 [17]; [25]): 22.6 µM
- TGI (NCI-H226 [17]; read-out: TGI): 9.32 µM
- GI50 (NCI-H226 [17]; read-out: pGI50 (converted)): 0.468 µM
- CC50 (NCI-H226 [17]; [26]): 22.4 µM
- TGI (NCI-H226 [17]; read-out: pTGI (converted)): 9.33 µM
- growth at 0.05 µM (SNB-75): 82%
- growth at 0.005 µM (MDA-MB-231 [18]): 98%
- growth at 5 µM (TK-10): -4%
- growth at 0.005 µM (SW-620): 92%
- growth at 0.05 µM (ACHN [19]): 88%
- GI50 (SNB-19 [20]; read-out: GI50): 0.352 µM
- CC50 (SNB-19 [20]; [25]): 2.79 µM
- TGI (SNB-19 [20]; read-out: TGI): 1.1 µM
- GI50 (SNB-19 [20]; read-out: pGI50 (converted)): 0.355 µM
- CC50 (SNB-19 [20]; [26]): 2.82 µM
- TGI (SNB-19 [20]; read-out: pTGI (converted)): 1.1 µM
- growth at 0.05 µM (HL-60(TB)): 69%
- growth at 5 µM (NCI-H226 [21]): 35%
- GI50 (SF-268; read-out: GI50): 0.452 µM
- CC50 (SF-268; [25]): > 50 µM
- TGI (SF-268; read-out: TGI): 1.94 µM
- GI50 (SF-268; read-out: pGI50 (converted)): 0.457 µM
- CC50 (SF-268; [26]): > 50.1 µM
- TGI (SF-268; read-out: pTGI (converted)): 1.95 µM
- growth at 0.5 µM (HCT-116): 78%
- growth at 0.5 µM (SR): 33%
- growth at 5 µM (UACC-257 [22]): -97%
- GI50 (UACC-62 [23]; read-out: GI50): 7.23 µM
- CC50 (UACC-62 [23]; [25]): > 50 µM
- TGI (UACC-62 [23]; read-out: TGI): 24.1 µM
- GI50 (UACC-62 [23]; read-out: pGI50 (converted)): 7.24 µM
- CC50 (UACC-62 [23]; [26]): > 50.1 µM
- TGI (UACC-62 [23]; read-out: pTGI (converted)): 24 µM
- growth at 0.05 µM (OVCAR-4 [24]): 94%
